From ChEMBL document CHEMBL1143246, “Design and synthesis of bicyclic pyrimidinones as potent and orally bioavailable HIV-1 integrase inhibitors” (J Med Chem, 2008)

Tests used:
[1] = Inhibition of recombinant HIV1 integrase strand transfer activity
[2] = test system: Human immunodeficiency virus 1; experiment: Antiviral activity against HIV1 in human MT4 cell assessed as inhibition of virus spread in presence of 50% normal human serum; assay type: functional; conditions: Human immunodeficiency virus 1, MT4; read-out: CIC95
In short: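 Spread of HIV-1 infection in MT-4 human T-lymphoid cell culture with 50% normal human serum; CIC95 is the concentration inhibiting spread by ≥95%; mean of at least three independent experiments.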

[3] = test system: Human immunodeficiency virus 1; experiment: Antiviral activity against HIV1 in human MT4 cell assessed as inhibition of virus spread in presence of 10% fetal bovine serum; assay type: functional; conditions: Human immunodeficiency virus 1, MT4; read-out: CIC95
In short: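 Spread of HIV-1 infection in MT-4 human T-lymphoid cell culture with 10% fetal bovine serum; CIC95 is the concentration inhibiting spread by ≥95%; mean of at least three independent experiments.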

[4] = organism: Homo sapiens; experiment: Protein binding in human plasma; conditions: read-out: PPB (converted)
[5] = test system: Liver microsomes; experiment: Metabolic stability in rat liver microsomes in presence of NADPH; assay type: ADME, Microsome
In short: (§1)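 Liver microsomes (1 mg/mL) with test compound at 2 µM, incubated with UDPGA or NADPH; degradation measured by LC/MS/MS after 1 h.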

[6] = test system: Liver; experiment: Metabolic stability in dog liver microsomes in presence of UDPGA; assay type: ADME, Canis lupus familiaris, Microsome
[7] = Protein binding in dog plasma; assay type: ADME, cell-free, Canis lupus familiaris; conditions: read-out: PPB (converted)
In short: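 Plasma protein binding measured by ultrafiltration after incubation at 37 °C for 1 h.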

[8] = test system: Liver microsomes; experiment: Metabolic stability in human liver microsomes in presence of NADPH; assay type: ADME, Microsome; in short: as §1
[9] = Protein binding in rat plasma; assay type: ADME, cell-free; conditions: read-out: PPB (converted)
In short: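 Plasma protein binding was measured by ultrafiltration after a 1 h incubation of compound in plasma at 37 °C.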

[10] = Plasma clearance in rat at 3 mg/kg, po or 3 mg/kg, iv; assay type: ADME, organism-based
In short: (§2)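 In vivo PK: iv dosing in DMSO/PEG400/H₂O mixtures, oral dosing as methylcellulose suspension. Half-life was taken after iv dosing; AUC and Cmax after po dosing.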

[11] = Oral bioavailability in rat at 3 mg/kg; assay type: ADME, organism-based; conditions: in vivo; in short: as §2
[12] = test system: Liver microsomes; experiment: Metabolic stability in human liver microsomes in presence of UDPGA; assay type: ADME, Microsome; in short: as §1
[13] = test system: Liver microsomes; experiment: Metabolic stability in rat liver microsomes in presence of UDPGA; assay type: ADME, Microsome
[14] = test system: Liver; experiment: Metabolic stability in dog liver microsomes in presence of NADPH; assay type: ADME, Canis lupus familiaris, Microsome; in short: as §1
[15] = Oral bioavailability in dog at 2 mg/kg; assay type: ADME, organism-based, Canis lupus familiaris; conditions: in vivo; in short: as §2
[16] = Plasma clearance in dog at 1 mg/kg, iv or 2 mg/kg, po; assay type: ADME, organism-based, Canis lupus familiaris; in short: as §2
[17] = test system: Liver microsomes; experiment: Metabolic stability in rat liver microsomes in presence of NADPH and UDPGA; assay type: ADME, Microsome
In short: (§3)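 Multiple time points over 1 h: compound 1 µM with liver microsomes 1 mg/mL, in the presence of both UDPGA and NADPH; degradation followed by LC/MS/MS.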

[18] = test system: Liver; experiment: Metabolic stability in dog liver microsomes in presence of NADPH and UDPGA; assay type: ADME, Canis lupus familiaris, Microsome; in short: as §3

Compound | IC50 [1] [nM] | IC95 [2] [nM] | IC95 [3] [nM] | other results
O=C(NCc1ccc(F)cc1)c1nc2n(c(=O)c1O)CCCC2N1CCOCC1 (racemic) | 5 |  |  | 
CN(C)S(=O)(=O)N(C)C1CCn2c1nc(C(=O)NCc1ccc(F)cc1)c(O)c2=O (racemic) | 45 | > 1000 | > 1000 | 
O=C(NCc1ccc(F)cc1)c1nc2n(c(=O)c1O)CCCCC2 | 19 |  |  | 
CC(=O)N(C)C1CCCCn2c1nc(C(=O)NCc1ccc(F)cc1)c(O)c2=O (racemic) | 8 | 500 | 250 | 
CN(C(=O)c1nc2ncccn2n1)C1CCCn2c1nc(C(=O)NCc1ccc(F)cc1)c(O)c2=O (racemic) | 10 | 250 | 250 | 
CN(C1CCCn2c1nc(C(=O)NCc1ccc(F)cc1)c(O)c2=O)S(=O)(=O)N1CCCCC1 (racemic) | 9 | 125 | 63 | 
CN(C)C(=O)C(=O)N(C)C1CCCn2c1nc(C(=O)NCc1ccc(F)cc1)c(O)c2=O (racemic) | 7 | 40 | 38 | 
CN(C)C(=O)C(=O)N(C)[C@@H]1CCCCn2c1nc(C(=O)NCc1ccc(F)cc1)c(O)c2=O | 35 | 42 | 21 | 
CN(C1CCCCn2c1nc(C(=O)NCc1ccc(F)cc1)c(O)c2=O)S(C)(=O)=O (racemic) | 16 | 125 | 31 | 
CC(=O)N(C)C1CCn2c1nc(C(=O)NCc1ccc(F)cc1)c(O)c2=O (racemic) | 9 | > 1000 | > 1000 | 
CN(C)C1CCn2c1nc(C(=O)NCc1ccc(F)cc1)c(O)c2=O (racemic) | 7 |  |  | 
CN(C1CCCn2c1nc(C(=O)NCc1ccc(F)cc1)c(O)c2=O)S(=O)(=O)N1CCCC1 (racemic) | 7 | 47 | 16 | 
CN(C)C(=O)C(=O)N(C)[C@@H]1CCCn2c1nc(C(=O)NCc1ccc(F)cc1)c(O)c2=O | 19 | 98 | 67 | 
CN1CCOCC1c1nc(C(=O)NCc2ccc(F)cc2)c(O)c(=O)n1C (configuration not stated) |  | 100 | 60 | 
CN(C(=O)CS(C)(=O)=O)C1CCCn2c1nc(C(=O)NCc1ccc(F)cc1)c(O)c2=O (racemic) | 6 | 22 | 16 | fraction unbound [4]: 0.3
CN1CCCN(C2CCCn3c2nc(C(=O)NCc2ccc(F)cc2)c(O)c3=O)S1(=O)=O (racemic) | 14 | 47 | 16 | 
CN(C(=O)CS(C)(=O)=O)C1CCCCn2c1nc(C(=O)NCc1ccc(F)cc1)c(O)c2=O (racemic) | 17 | 125 | 63 | 
CC(c1nc(O)c(O)c(C(=O)NCc2ccc(F)cc2)n1)N(C)C (configuration not stated) | 100 | 500 | 130 | 
CN(C1CCCn2c1nc(C(=O)NCc1ccc(F)cc1)c(O)c2=O)S(=O)(=O)N1CCOCC1 (racemic) | 11 | 31 | 15 | 
CN(Cc1ccccc1)C1CCCCn2c1nc(C(=O)NCc1ccc(F)cc1)c(O)c2=O (racemic) | 62 |  |  | 
CN(C(=O)CS(=O)(=O)N(C)C)[C@H]1CCCn2c1nc(C(=O)NCc1ccc(F)cc1)c(O)c2=O | 7 | 31 | 16 | Stability [5]: 51 %/hr; Stability [6]: 24 %/hr; fraction unbound [7]: 0.29; Stability [8]: 36 %/hr; fraction unbound [4]: 0.22; fraction unbound [9]: 0.26; clearance [10]: 55 mL/min/kg; bioavailability [11]: 17%; Stability [12]: 46 %/hr; Stability [13]: 47 %/hr; Stability [14]: 15 %/hr
CN(C)C(=O)C(=O)N(C)C1CCn2c1nc(C(=O)NCc1ccc(F)cc1)c(O)c2=O (racemic) | 20 | > 1000 | > 1000 | 
CN(C(=O)C(F)F)C1CCCn2c1nc(C(=O)NCc1ccc(F)cc1)c(O)c2=O (racemic) | 18 | 1000 | 500 | 
CN(C)S(=O)(=O)N(C)[C@H]1CCCn2c1nc(C(=O)NCc1ccc(F)cc1)c(O)c2=O | 5 | 31 | 12 | bioavailability [15]: 16%; fraction unbound [4]: 0.13; clearance [16]: 3.8 mL/min/kg; clearance [10]: 14 mL/min/kg; bioavailability [11]: 49%

Compound | IC50 [1] [nM] | IC95 [2] [nM] | IC95 [3] [nM] | other results
CS(=O)(=O)CC(=O)NC1CCCn2c1nc(C(=O)NCc1ccc(F)cc1)c(O)c2=O (racemic) | 7 | 1000 | 1000 | 
CN1CCN(S(=O)(=O)N(C)C2CCCn3c2nc(C(=O)NCc2ccc(F)cc2)c(O)c3=O)CC1 (racemic) | 7 | 20 | 6 | 
CN1CCOCC1c1nc(O)c(O)c(C(=O)NCc2ccc(F)cc2)n1 (configuration not stated) | 10 | 230 | 30 | 
O=C(NCc1ccc(F)cc1)c1nc2n(c(=O)c1O)CCCCC2N1CCOCC1 (racemic) | 62 |  |  | 
O=C(NCc1ccc(F)cc1)c1ncnc(O)c1O | 60 | > 10000 | > 10000 | 
O=C(NCc1ccc(F)cc1)c1nc2n(c(=O)c1O)CCCC2N1CCCCC1 (racemic) | 4 |  |  | 
CC(=O)N(C)C1CCCn2c1nc(C(=O)NCc1ccc(F)cc1)c(O)c2=O (racemic) | 6 | 1000 | 1000 | 
CN1CCN(S(=O)(=O)N(C)[C@@H]2CCCn3c2nc(C(=O)NCc2ccc(F)cc2)c(O)c3=O)CC1 | 10 | 20 | 13 | 
CN(C)S(=O)(=O)N(C)C1CCCn2c1nc(C(=O)NCc1ccc(F)cc1)c(O)c2=O (racemic) | 5 | 21 | 16 | 
CN(C(=O)CS(=O)(=O)N(C)C)C1CCCn2c1nc(C(=O)NCc1ccc(F)cc1)c(O)c2=O (racemic) | 9 | 47 | 16 | fraction unbound [4]: 0.19
CN(C)C(=O)C(=O)N(C)C1CCCCn2c1nc(C(=O)NCc1ccc(F)cc1)c(O)c2=O (racemic) | 13 | 63 | 94 | 
CN(C)C1CCCCn2c1nc(C(=O)NCc1ccc(F)cc1)c(O)c2=O (racemic) | 550 |  |  | 
O=C(NCc1ccc(F)cc1)c1nc2n(c(=O)c1O)CCC2 | 8 |  |  | 
CN(Cc1ccccc1)C1CCCn2c1nc(C(=O)NCc1ccc(F)cc1)c(O)c2=O (racemic) | 4 |  |  | 
CN1CCCN(C2CCCCn3c2nc(C(=O)NCc2ccc(F)cc2)c(O)c3=O)S1(=O)=O (racemic) | 6 | 156 | 78 | 
O=C(NCc1ccc(F)cc1)c1nc2n(c(=O)c1O)CCCC2 | 5 |  |  | 
CN(C(=O)CS(=O)(=O)N(C)C)[C@@H]1CCCn2c1nc(C(=O)NCc1ccc(F)cc1)c(O)c2=O | 7 | 62 | 31 | 
CN(C)C1CCCn2c1nc(C(=O)NCc1ccc(F)cc1)c(O)c2=O (racemic) | 69 |  |  | 
CN1CCN(S(=O)(=O)N(C)[C@H]2CCCn3c2nc(C(=O)NCc2ccc(F)cc2)c(O)c3=O)CC1 | 7 | 6 | 6 | fraction unbound [7]: 0.18; Stability [17]: 10 µL/min/mg; fraction unbound [9]: 0.24; clearance [16]: 23 mL/min/kg; clearance [10]: 98 mL/min/kg; bioavailability [11]: 15%; Stability [18]: 8 µL/min/mg
CN(C(=O)Cn1cccn1)C1CCCn2c1nc(C(=O)NCc1ccc(F)cc1)c(O)c2=O (racemic) | 3 | > 1000 | > 1000 | 
O=C(NCc1ccc(F)cc1)c1nc2n(c(=O)c1O)CCCC2N1CCCC1 (racemic) | 63 |  |  | 
CN(C1CCCn2c1nc(C(=O)NCc1ccc(F)cc1)c(O)c2=O)S(C)(=O)=O (racemic) | 12 | 86 | 26 | Stability [6]: 29 %/hr; clearance [10]: 48 mL/min/kg; bioavailability [11]: 47%; Stability [12]: 74 %/hr; Stability [13]: 88 %/hr
CN(C)S(=O)(=O)N(C)C1CCCCn2c1nc(C(=O)NCc1ccc(F)cc1)c(O)c2=O (racemic) | 10 | 125 | 31 | 
Cc1nn(C)c(C)c1S(=O)(=O)N(C)C1CCCn2c1nc(C(=O)NCc1ccc(F)cc1)c(O)c2=O (racemic) | 7 | 63 | 21 | Stability [6]: 78 %/hr; Stability [12]: 90 %/hr; Stability [13]: 94 %/hr
